Experimental data as given in ChEMBL document CHEMBL3774372, “Design, physico-chemical properties and biological evaluation of some new N-[(phenoxy)alkyl]- and N-{2-[2-(phenoxy)ethoxy]ethyl}aminoalkanols as anticonvulsant agents” (Bioorg Med Chem, 2016).
The source made the active and inactive calls.

Legend:
Mus musculus [1] = experiment: Anticonvulsant activity in mouse assessed as protection against maximal electric shock-induced seizures at 3 mg/kg, ip measured after 0.5 hrs; format: functional, organism-based
How it was run: (§1)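 Mice dosed ip with suspension in 0.5% methylcellulose; maximal electroshock applied at the listed time after dosing. Protection = abolition of hindlimb tonic extension component of seizure; reported as animals protected/animals tested.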

Mus musculus [2] = experiment: Anticonvulsant activity in mouse assessed as protection against maximal electric shock-induced seizures at 3 mg/kg, ip measured after 4 hrs; format: functional, organism-based; how it was run: as §1
Mus musculus [3] = experiment: Anticonvulsant activity in mouse assessed as protection against maximal electric shock-induced seizures at 10 mg/kg, ip measured after 0.5 hrs; format: functional, organism-based; how it was run: as §1
Mus musculus [4] = experiment: Anticonvulsant activity in mouse assessed as protection against maximal electric shock-induced seizures at 10 mg/kg, ip measured after 4 hrs; format: functional, organism-based; how it was run: as §1
Mus musculus [5] = experiment: Neurotoxicity in mouse at 10 mg/kg, ip after 4 hrs by rotarod test; format: toxicity, organism-based; settings: in vivo
Mus musculus [6] = experiment: Anticonvulsant activity in mouse assessed as protection against maximal electric shock-induced seizures at 30 mg/kg, ip measured after 0.5 hrs; format: functional, organism-based; how it was run: as §1
Mus musculus [7] = experiment: Anticonvulsant activity in mouse assessed as protection against maximal electric shock-induced seizures at 30 mg/kg, ip measured after 4 hrs; format: functional, organism-based; how it was run: as §1
Mus musculus [8] = experiment: Anticonvulsant activity in mouse assessed as protection against maximal electric shock-induced seizures at 100 mg/kg, ip measured after 4 hrs; format: functional, organism-based; how it was run: as §1
Mus musculus [9] = experiment: Neurotoxicity in mouse at 10 mg/kg, ip after 0.5 hrs by rotarod test; format: toxicity, organism-based; settings: in vivo
How it was run: (§2)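 Mice were dosed ip with compound suspended in 0.5% methylcellulose. Rotarod: a 1 in. knurled rod turning at 6 rpm. Neurotoxicity was scored as failure to stay on the rod for at least 1 min in each of three trials. Results are given as the number of animals affected out of the number tested.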

Mus musculus [10] = experiment: Neurotoxicity in mouse at 3 mg/kg, ip after 0.5 hrs by rotarod test; format: toxicity, organism-based; settings: in vivo; how it was run: as §2
Mus musculus [11] = experiment: Neurotoxicity in mouse at 3 mg/kg, ip after 4 hrs by rotarod test; format: toxicity, organism-based; settings: in vivo
Mus musculus [12] = experiment: Anticonvulsant activity in mouse assessed as protection against subcutaneous pentylenetetrazol-induced seizures at 30 mg/kg, ip measured after 0.5 hrs; format: functional, organism-based
How it was run: (§3)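 Mice dosed ip as 0.5% methylcellulose suspension; pentylenetetrazole 85 mg/kg in 0.9% NaCl injected subcutaneously into posterior midline, animals watched at least 30 min. Protection = no threshold seizure (single clonic spasm episode lasting ≥5 s); scored protected/tested.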

Mus musculus [13] = experiment: Anticonvulsant activity in mouse assessed as protection against subcutaneous pentylenetetrazol-induced seizures at 30 mg/kg, ip measured after 4 hrs; format: functional, organism-based; how it was run: as §3
Mus musculus [14] = experiment: Neurotoxicity in mouse at 30 mg/kg, ip after 0.5 hrs by rotarod test; format: toxicity, organism-based; settings: in vivo; how it was run: as §2
Mus musculus [15] = experiment: Neurotoxicity in mouse at 30 mg/kg, ip after 4 hrs by rotarod test; format: toxicity, organism-based; settings: in vivo; how it was run: as §2
Mus musculus [16] = experiment: Neurotoxicity in mouse at 100 mg/kg, ip after 4 hrs by rotarod test; format: toxicity, organism-based; settings: in vivo; how it was run: as §2
Mus musculus [17] = experiment: Neurotoxicity in mouse at 300 mg/kg, ip after 0.5 hrs by rotarod test; format: toxicity, organism-based; settings: in vivo; how it was run: as §2
Vibrio harveyi [18] = experiment: Mutagenicity in Vibrio harveyi BB7 assessed as number of colonies after 48 hrs (reference value: 13 to 14 no_unit); format: ADME, organism-based; settings: in vivo
How it was run: (§4)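 Vibrio harveyi mutagenicity test: test compound was added to exponentially growing cultures (A600 = 0.1, 30 °C) and grown to OD600 0.3–0.4. Then 5 × 10^6 cells were plated on BOSS agar with neomycin (final 100 µg/mL) and incubated 48 h at 30 °C. Neomycin-resistant colonies were counted. Triplicate; controls were water, DMSO and NQNO 40 ng/mL.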

Vibrio harveyi [19] = experiment: Mutagenicity in Vibrio harveyi BB7X assessed as number of colonies after 48 hrs (reference value: 15 to 16 no_unit); format: ADME, organism-based; settings: in vivo; how it was run: as §4
Vibrio harveyi [20] = experiment: Mutagenicity in Vibrio harveyi BB7M assessed as number of colonies after 48 hrs (reference value: 13 to 14 no_unit); format: ADME, organism-based; settings: in vivo; how it was run: as §4
Vibrio harveyi [21] = experiment: Mutagenicity in Vibrio harveyi BB7XM assessed as number of colonies after 48 hrs (reference value: 14 no_unit); format: ADME, organism-based; settings: in vivo; how it was run: as §4
Vibrio harveyi [22] = experiment: Antimutagenic activity against Vibrio harveyi BB7 assessed as inhibition of NQNO-induced mutagenicity after 48 hrs; format: functional
How it was run: (§5)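 V. harveyi cultures grown exponentially to A600 0.1 at 30 °C, exposed to test compound for 15 min, then to NQNO, and grown on to A600 0.3–0.4. 5 × 10⁶ cells plated on BOSS agar with neomycin (100, final). Neomycin-resistant colonies counted after 48 h at 30 °C. Result given as % inhibition of NQNO mutagenicity; three independent repeats.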

Vibrio harveyi [23] = experiment: Antimutagenic activity against Vibrio harveyi BB7X assessed as inhibition of NQNO-induced mutagenicity after 48 hrs; format: functional; how it was run: as §5
Vibrio harveyi [24] = experiment: Antimutagenic activity against Vibrio harveyi BB7M assessed as inhibition of NQNO-induced mutagenicity after 48 hrs; format: functional; how it was run: as §5
Vibrio harveyi [25] = experiment: Antimutagenic activity against Vibrio harveyi BB7XM assessed as inhibition of NQNO-induced mutagenicity after 48 hrs; format: functional; how it was run: as §5

In the case of CC[C@H](CO)NCCOCCOc1c(C)cccc1C, the Activity (Mus musculus [1]) is reported as “inactive”, the Activity (Mus musculus [2]) is reported as “inactive” and the Activity (Mus musculus [3]) is reported as “inactive”. For the same molecule, the Activity (Mus musculus [4]) was “inactive”, the Activity (Mus musculus [5]) was “Non-toxic” and the Activity (Mus musculus [6]) was “Active”. For the same molecule, the Activity (Mus musculus [7]) was “inactive”, the Activity (Mus musculus [8]) was “inactive” and the Activity (Mus musculus [9]) was “Non-toxic”. For the same molecule, the Activity (Mus musculus [10]) was “Non-toxic”, the Activity (Mus musculus [11]) was “Non-toxic” and the Activity (Mus musculus [12]) was “inactive”. For the same molecule, the Activity (Mus musculus [13]) was “inactive”, the Activity (Mus musculus [14]) was “Non-toxic” and the Activity (Mus musculus [15]) was “Non-toxic”. For the same molecule, the Activity (Mus musculus [16]) was “Non-toxic”, the Activity (Mus musculus [17]) was “Toxic” and the Activity (Vibrio harveyi [18]) was 20. It also gave an Activity (Vibrio harveyi [19]) of 26, an Activity (Vibrio harveyi [20]) of 20 and an Activity (Vibrio harveyi [21]) of 27. For the same molecule, the “inhibition (INH)” value (Vibrio harveyi [22]) was 81%, the “inhibition (INH)” value (Vibrio harveyi [23]) was 56% and the “inhibition (INH)” value (Vibrio harveyi [24]) was 55%. The “inhibition (INH)” value (Vibrio harveyi [25]) was 30%.
